This note sets out measurements from ChEMBL document CHEMBL3120090, “High-affinity recognition of HIV-1 frameshift-stimulating RNA alters frameshifting in vitro and interferes with HIV-1 infectivity” (J Med Chem, 2014).

The test system of data set [1] is Human immunodeficiency virus 1. Put plainly: Binding affinity to HIV-1 FSS RNA in HBS buffer at pH 7.4 assessed as association rate by surface plasmon resonance analysis. The method in brief:
(§1)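 RNA captured on SPR chips at low (~300 RU) and high (~1200 RU) density, each measured once. Compound flowed in HBS (0.01 M HEPES, 0.150 M NaCl, pH 7.4) at 60 μL/min over at least five concentrations, each injected at least twice. A 20 s 0.5 or 1 M NaCl pulse regenerated the chip where needed. Reference-subtracted, blank-corrected sensorgrams (association plus dissociation) were globally fit to 1:1 Langmuir; error is standard error of the fit.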

The nature of data set [2]: Binding affinity to HIV-1 FSS RNA in HBS buffer at pH 7.4 assessed as dissociation rate by surface plasmon resonance analysis. The arrangement: species or system Human immunodeficiency virus 1. Summed up: as §1
Data set [3] is described as follows: Binding affinity to HIV-1 FSS RNA after 10 mins by fluorescence titration analysis. The arrangement: species or system Human immunodeficiency virus 1. Summed up: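 Solution fluorescence titration in 20 mM HEPES, 150 mM NaCl. Compound at 1 μM, titrated with unlabeled HIV-1 FSS RNA (10 μM stock), FSS DNA or yeast tRNA (40 μM stocks). 10 min equilibration after each addition. Quenching of benzo[g]quinoline fluorescence read in triplicate 1 min apart, corrected for dilution; KD from saturable quenching. Error is SD.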

Data set [4] can be described thus: Binding affinity to HIV-1 FSS RNA in HBS buffer at pH 7.4 by surface plasmon resonance analysis. The arrangement: species or system Human immunodeficiency virus 1. The note with it: read-out: Kd. Summed up:
as §1
In general terms: Surface plasmon resonance follows binding to a sensor surface in real time, without labels.

Data set [5] concerns Human T-lymphotropic virus 2. Put plainly: Binding affinity to HTLV-2 FSS RNA up to 3 uM by surface plasmon resonance analysis.
Data set [6] can be described thus: Cellular uptake in nucleus of HEK293FT cells at 50 uM measured for 12 hrs by fluorescence microscopy. Format: ADME, cell-based. The following applies: human.
Data set [7] in a line: Cellular uptake in cytoplasm of HEK293FT cells at 50 uM measured for 12 hrs by fluorescence microscopy. Format: ADME, cell-based. The following applies: human.
Data set [8] relates to HEK293FT. Nature of the data set: Binding affinity to HIV-1 FSS RNA transfected in HEK293FT cells after 36 hrs by Renilla/firefly luciferase reporter gene assay. Type of data set: cell-based. The following applies: Human immunodeficiency virus 1. The method in brief: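 HEK293FT cells (1.5 × 10^4/well) transiently transfected with pDualHIV(−1) or in-frame pDualHIV(0) Rluc–FSS–Fluc plasmid (0.2 μg). Compound (0–50 μM) added 5 h later, in triplicate, for 36 h at 37 °C. Fluc/Rluc ratio from lysate, expressed relative to untreated transfected cells (100%). Error is SEM.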
A general note: A reporter such as luciferase makes a cellular process visible.

Data set [9] deals with HEK293FT. Put plainly: Binding affinity to HTLV-2 FSS RNA transfected in HEK293FT cells at 1 to 50 uM after 36 hrs by Renilla/firefly luciferase reporter gene assay. Type of data set: cell-based. The following applies: Human T-lymphotropic virus 2. The method in brief:
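HEK293FT cells transiently transfected with pDualHTLV-2(−1) (Fluc made only via −1 frameshift at the HTLV-2 site) and treated 5 h later with compound (0–50 μM) in triplicate for 36 h at 37 °C. Fluc/Rluc ratio from lysate, relative to untreated transfected cells. Error is SEM.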

The nature of data set [10]: Cytotoxicity against HEK293FT cells assessed as cell viability at >10 uM after 24 hrs by WST-1 assay. Format: cell-based. The following applies: human. The method in brief: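 HEK293FT cells at 80% confluence in DMEM/10% FBS exposed to compound (up to 0.5 mM) or a water control, in triplicate, for 24 h at 37 °C. WST-1 reagent then added for 2 h. Absorbance at 450 minus 690 nm, blank-corrected, plotted against concentration. Error is SD of three measurements.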
Background: Tetrazolium dyes change colour on reduction, which living cells bring about.

The structures appear in SMILES notation. pKd: −log10 of the molar value. Activity calls are given as the source filed them. The calls are words filed in the database; no cut-off is given here.

For the molecule `C=CC[C@H](NC(=O)c1cc2cc3ccccc3cc2nc1CC)C(=O)N1CCC[C@H]1C(=O)N[C@@H](Cc1ccccc1)C(=O)NCCCN`, in data set [1], the Ka worked out at 1.16 ×10³ /M/s. For the same molecule, the “Dissociation rate constant (koff)” value in data set [2] worked out at 2.25 ×10⁻² /s. Besides, the negative logarithm of the Kd (pKd) (usually −log10 of the Kd, conventionally taken in molar units) in data set [3] was 6.39; in [4], 4.71. Also, the result in [5] was inactive.

Take `CCc1nc2cc3ccccc3cc2cc1C(=O)N[C@@H](C/C=C\C[C@H](N)C(=O)N1CCC[C@H]1C(=O)N[C@@H](Cc1ccccc1)C(=O)NCCCN)C(=O)N1CCC[C@H]1C(=O)N[C@@H](Cc1ccccc1)C(=O)NCCCN`: the Ka in data set [1] amounted to 4.58 ×10³ /M/s. In addition, in [2], the “Dissociation rate constant (koff)” value turned out to be 1.21 ×10⁻² /s. In addition, in [4], the pKd is 5.56. Besides, in data set [5], the outcome was inactive.

`CCc1nc2ccccc2cc1C(=O)N[C@@H](C/C=C/C[C@H](NC(=O)c1cc2ccccc2nc1CC)C(=O)N1CCC[C@H]1C(=O)N[C@@H](Cc1ccccc1)C(=O)NCCCN)C(=O)N1CCC[C@H]1C(=O)N[C@@H](Cc1ccccc1)C(=O)NCCCN`: the Ka in [1] worked out at 1.62 ×10³ /M/s. Also, in data set [2], the “Dissociation rate constant (koff)” value is 7.5 ×10⁻³ /s. Also, in data set [4], the pKd is 5.33.

In the case of `CCc1nc2cc3ccccc3cc2cc1C(=O)N[C@@H](CSSC[C@H](NC(=O)c1cc2cc3ccccc3cc2nc1CC)C(=O)N1CCC[C@H]1C(=O)N[C@@H](Cc1ccccc1)C(=O)NCCCN)C(=O)N1CCC[C@H]1C(=O)N[C@@H](Cc1ccccc1)C(=O)NCCCN`, the Drug uptake entry in data set [6] and in data set [7] was “Active” throughout. For the same molecule, the Ka in data set [1] is 1.07 ×10⁴ /M/s. Further, the “Dissociation rate constant (koff)” value in data set [2] is on record as 7.92 ×10⁻³ /s. The Activity in data set [8] was 25%; in data set [10], “Toxic”. Besides, the pKd in data set [4] is 6.13. In [9], the result was inactive.

In the case of `NCCCNC(=O)[C@H](Cc1ccccc1)NC(=O)[C@@H]1CCCN1C(=O)[C@@H](N)C/C=C\C[C@H](N)C(=O)N1CCC[C@H]1C(=O)N[C@@H](Cc1ccccc1)C(=O)NCCCN`, in data set [5], the result was inactive.
